Columns and labels:
Conditions in all cases: stereoisomer not certain
UniProt Q8VF43 = target: T1, UniProt Q8VF43
T1 sequence (whole entry): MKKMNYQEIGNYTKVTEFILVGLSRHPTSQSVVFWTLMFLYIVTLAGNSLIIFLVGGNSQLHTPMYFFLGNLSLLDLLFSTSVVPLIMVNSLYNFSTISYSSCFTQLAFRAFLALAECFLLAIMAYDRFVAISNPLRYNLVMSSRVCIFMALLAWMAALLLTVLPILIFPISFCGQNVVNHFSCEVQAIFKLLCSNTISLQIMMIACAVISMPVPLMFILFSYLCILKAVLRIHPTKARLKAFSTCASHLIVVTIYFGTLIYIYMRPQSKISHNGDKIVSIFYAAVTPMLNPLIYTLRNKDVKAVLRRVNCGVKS
Outline: (§1)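 Each receptor–molecule pair is labelled responsive or non-responsive (inactive) according to whether the original authors judged the measured signal statistically different from baseline. The data were taken from the main text and supplementary material of published papers and checked for typos and inconsistencies. Assay methods differed by source, with transient luciferase assays in mammalian cell lines being common.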

UniProt Q8VF52 = target: T2, UniProt Q8VF52
T2 sequence (whole entry): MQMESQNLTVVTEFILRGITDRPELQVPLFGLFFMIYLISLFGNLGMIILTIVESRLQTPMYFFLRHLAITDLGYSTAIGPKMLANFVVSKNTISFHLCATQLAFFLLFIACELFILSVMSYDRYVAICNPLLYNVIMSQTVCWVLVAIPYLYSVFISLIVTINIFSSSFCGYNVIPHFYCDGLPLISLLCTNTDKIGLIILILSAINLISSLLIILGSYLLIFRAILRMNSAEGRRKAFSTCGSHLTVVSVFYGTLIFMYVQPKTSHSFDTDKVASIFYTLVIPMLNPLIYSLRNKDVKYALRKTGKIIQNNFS
Outline: as §1

UniProt Q8VFM8 = target: T3, UniProt Q8VFM8
T3 sequence (whole entry): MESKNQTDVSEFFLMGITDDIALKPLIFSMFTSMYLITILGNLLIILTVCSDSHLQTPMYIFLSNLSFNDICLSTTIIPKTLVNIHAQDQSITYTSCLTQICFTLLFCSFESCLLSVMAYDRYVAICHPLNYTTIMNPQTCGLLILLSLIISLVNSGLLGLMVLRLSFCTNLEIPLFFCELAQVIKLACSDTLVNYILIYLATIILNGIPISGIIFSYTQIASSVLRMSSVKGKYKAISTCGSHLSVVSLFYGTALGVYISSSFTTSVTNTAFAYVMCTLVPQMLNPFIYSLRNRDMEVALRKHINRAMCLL
Outline: as §1

UniProt Q8VFP5 = target: T4, UniProt Q8VFP5
T4 sequence (whole entry): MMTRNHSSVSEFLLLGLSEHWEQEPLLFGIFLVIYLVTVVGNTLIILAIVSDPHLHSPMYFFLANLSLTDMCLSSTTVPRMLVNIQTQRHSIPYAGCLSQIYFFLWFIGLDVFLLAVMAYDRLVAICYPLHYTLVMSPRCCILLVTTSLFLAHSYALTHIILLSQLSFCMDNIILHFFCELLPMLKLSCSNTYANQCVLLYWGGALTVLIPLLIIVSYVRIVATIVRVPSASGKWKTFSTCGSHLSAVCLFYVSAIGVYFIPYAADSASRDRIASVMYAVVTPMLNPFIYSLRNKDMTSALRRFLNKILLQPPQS
Outline: as §1

UniProt Q8VG01 = target: T5, UniProt Q8VG01
T5 sequence (whole entry): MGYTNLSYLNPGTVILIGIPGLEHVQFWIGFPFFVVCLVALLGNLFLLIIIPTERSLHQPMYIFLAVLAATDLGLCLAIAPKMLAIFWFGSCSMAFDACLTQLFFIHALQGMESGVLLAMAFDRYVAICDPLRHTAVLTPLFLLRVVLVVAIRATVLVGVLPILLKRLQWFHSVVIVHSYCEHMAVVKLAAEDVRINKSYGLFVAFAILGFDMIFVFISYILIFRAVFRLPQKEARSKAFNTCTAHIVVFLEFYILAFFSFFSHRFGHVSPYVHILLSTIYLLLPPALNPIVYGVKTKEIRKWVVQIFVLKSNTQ
Outline: as §1

UniProt Q8VF87 = target: UniProt Q8VF87
Outline: as §1
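Note: active if original authors judged signal statistically different from baseline.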

Chain of UniProt Q8VF87 (Q8VF87 as listed by the source): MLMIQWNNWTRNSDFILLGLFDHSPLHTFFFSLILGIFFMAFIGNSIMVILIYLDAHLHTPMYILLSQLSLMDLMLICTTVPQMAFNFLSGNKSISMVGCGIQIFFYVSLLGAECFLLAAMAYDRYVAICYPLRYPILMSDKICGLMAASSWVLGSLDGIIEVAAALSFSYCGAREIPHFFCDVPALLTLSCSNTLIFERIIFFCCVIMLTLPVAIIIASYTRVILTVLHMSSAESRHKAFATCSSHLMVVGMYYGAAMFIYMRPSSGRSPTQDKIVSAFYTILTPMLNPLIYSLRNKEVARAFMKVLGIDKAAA

SMILES | odorant receptor agonist call (UniProt Q8VF43) | odorant receptor agonist call (UniProt Q8VF52) | odorant receptor agonist call (UniProt Q8VFM8) | odorant receptor agonist call (UniProt Q8VFP5) | odorant receptor agonist call (UniProt Q8VG01) | odorant receptor agonist call (UniProt Q8VF87)
CCCCCC=CCCC=O | inactive | inactive | inactive | inactive | inactive | –
CCCCCCC(C)O (stereo unspecified) | inactive | inactive | inactive | inactive | inactive | –
C=C(CC)CCCC(C)(C)O | inactive | inactive | inactive | inactive | inactive | –
CCOC(=O)CC(C)C | inactive | inactive | inactive | inactive | inactive | –
CCc1ccccc1O | inactive | inactive | inactive | inactive | inactive | –
O=C([O-])CCCCCCC(=O)[O-].[H+].[H+] | inactive | inactive | inactive | inactive | inactive | –
CCC=CCCC=CC=O | inactive | inactive | inactive | inactive | inactive | –
CCC(C)c1nccnc1OC (stereo unspecified) | inactive | inactive | inactive | inactive | inactive | –
c1ccc2ncccc2c1 | inactive | active | inactive | inactive | inactive | –
CCCCCCCCOC=O | inactive | inactive | inactive | inactive | inactive | –
Cc1c(C)c(C)c(C=O)c(C)c1C | inactive | active | inactive | inactive | inactive | –
CC(=O)C=CC1=C(C)CCCC1(C)C | inactive | active | inactive | inactive | inactive | –
CCCCCOC(=O)CCC | inactive | inactive | inactive | inactive | inactive | –
C1CCOCC1 | inactive | inactive | inactive | inactive | inactive | –
CC(C)=C1CCC(C)CC1=O (stereo unspecified) | inactive | inactive | inactive | inactive | inactive | –
CCCCCCC=CC=O | inactive | inactive | inactive | inactive | inactive | –
CC(C)=CCCC(C)=CCOC(=O)C(C)C | inactive | inactive | inactive | inactive | inactive | –
Cc1ccc(OC(=O)C(C)C)cc1 | inactive | inactive | inactive | inactive | inactive | –
CC=Cc1ccc(OC)cc1 | inactive | inactive | inactive | inactive | inactive | –
CCCCCCCCC=CC=O | inactive | inactive | inactive | inactive | inactive | –
CC=CC(=O)C1=C(C)CCCC1(C)C | inactive | active | inactive | inactive | inactive | –

SMILES | odorant receptor agonist call (UniProt Q8VF43) | odorant receptor agonist call (UniProt Q8VF52) | odorant receptor agonist call (UniProt Q8VFM8) | odorant receptor agonist call (UniProt Q8VFP5) | odorant receptor agonist call (UniProt Q8VG01) | odorant receptor agonist call (UniProt Q8VF87)
CCc1ncc(C)nc1CC | inactive | inactive | inactive | inactive | inactive | –
C=CC(=O)CCCCC | inactive | inactive | inactive | inactive | inactive | –
CCCCCCC(C=O)=Cc1ccccc1 | inactive | inactive | inactive | inactive | inactive | –
C=CC(=C)CCC=C(C)CCC=C(C)C | inactive | inactive | inactive | inactive | inactive | –
CCCCCC(=Cc1ccccc1)C(OC)OC | inactive | inactive | inactive | inactive | inactive | –
CCC(S)C(C)CO (stereo unspecified) | – | – | – | – | – | inactive
CNc1ccccc1C(=O)OC | inactive | inactive | inactive | inactive | inactive | –
CCCC=O | inactive | inactive | inactive | inactive | inactive | –
C=C(C)C1CC=C(C)CC1 (stereo unspecified) | inactive | inactive | inactive | inactive | inactive | –
COc1cnccn1 | inactive | inactive | inactive | inactive | inactive | –
COc1nccnc1C(C)C | inactive | inactive | inactive | inactive | inactive | –
O=C(O)C1CCC1 | inactive | inactive | inactive | inactive | inactive | –
CC(=O)OCCc1ccccc1 | inactive | inactive | inactive | inactive | inactive | –
CCCC(C)C(=O)OCC (stereo unspecified) | inactive | inactive | inactive | inactive | inactive | –
CCOC(=O)C(C)CC (stereo unspecified) | inactive | inactive | inactive | inactive | inactive | –
C=C(C)C1CCC2(C)OC2C1 (stereo unspecified) | inactive | inactive | inactive | inactive | inactive | –
C=CC(=C)CCC=C(C)C | inactive | inactive | inactive | inactive | inactive | –
COC(OC)c1ccccc1 | inactive | inactive | inactive | inactive | inactive | –
COc1ccccc1 | inactive | inactive | inactive | inactive | inactive | –
CCCO | inactive | inactive | inactive | inactive | inactive | –

— the M2OR odorant receptor database
